Lmaj promast: Leishmania major promastigote growth inhibition; hit rate 9% among 200,000; inhibition, % at 10 µM; AID 1063; Leishmania major promastigotes, resazurin fluorescence viability;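 further: promastigotes grown with compound for 44 hours at 28 °C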
CHOP inh: inhibitors of CHOP induction in ER stress response | CHO-K1 CHOP-promoter luciferase, tunicamycin-induced, 15-18 h | inhibition, % at 10 µM | hit rate 3.8% among 220,000;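 active means compounds that reduced the stress-induced luciferase reporter signal by more than about 70% of percent inhibition, limit read from the data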;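 further: 0% = tunicamycin plus vehicle and 100% = wells without tunicamycin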
Wee1 stabilizer: inhibitors of human Wee1 degradation; P30291; HeLa Luc-Wee1K328M stability, luciferase luminescence; 100% = proteasome inhibitor MG132 effect; reporter increase, % at 5 µM; hit rate 1.2% among 220,000; AID 1321;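 active means activation above the mean of all tested compounds plus 3 SD, set per screening run, cut at about 8.8% in these data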;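 further: cells exposed to compound for 20 h before luminescence read; 0% = DMSO alone and 100% = MG132 at 30 µM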
Target sequence (P30291 whole entry K328M): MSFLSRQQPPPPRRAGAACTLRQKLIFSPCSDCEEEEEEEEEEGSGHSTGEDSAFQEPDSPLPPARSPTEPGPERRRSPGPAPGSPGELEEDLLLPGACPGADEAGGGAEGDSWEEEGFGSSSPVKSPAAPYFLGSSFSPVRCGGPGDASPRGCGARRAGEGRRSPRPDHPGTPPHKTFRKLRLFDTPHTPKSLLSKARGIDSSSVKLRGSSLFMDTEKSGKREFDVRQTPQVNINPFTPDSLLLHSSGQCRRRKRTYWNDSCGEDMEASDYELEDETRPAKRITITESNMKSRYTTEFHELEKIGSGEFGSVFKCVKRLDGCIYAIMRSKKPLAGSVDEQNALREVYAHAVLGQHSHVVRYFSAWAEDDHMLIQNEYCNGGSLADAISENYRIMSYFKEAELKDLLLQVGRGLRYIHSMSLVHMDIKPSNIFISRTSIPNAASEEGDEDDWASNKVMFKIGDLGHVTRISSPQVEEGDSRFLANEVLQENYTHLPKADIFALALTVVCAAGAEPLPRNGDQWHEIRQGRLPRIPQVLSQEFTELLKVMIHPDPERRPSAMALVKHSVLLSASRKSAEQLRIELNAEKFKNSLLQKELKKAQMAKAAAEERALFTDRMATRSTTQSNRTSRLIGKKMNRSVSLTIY
PKD1 kinase inh: inhibitors of human PKD1 kinase; inhibition, % (no concentration beside the values); Q15139; hit rate 0.056% among 200,000; PKD1 kinase fluorescence polarization assay
Arbovirus inh: antivirals against arbovirus infection | arbovirus infection cell-based antiviral screen | inhibition, % at 10 µM | hit rate 0.37% among 200,000 | AID 1251; in the data active means inhibition above about 30%
Rad51 HR inh: blocks human Rad51 in homologous recombination | AID 1385 | inhibition, % at 10 µM | hit rate 0.085% among 200,000 | Q06609 | hRad51 DNA strand exchange, fluorescence dequenching;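 active means inhibition above 40% at the single screening dose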;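 further: 0% = DMSO control wells and 100% = blanks with heterologous ssDNA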
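System: hRad51 filaments on single-stranded DNA; reagent: Fluorescein- and BHQ1-tagged 47-mer duplex; compound dosing: one concentration, 10 µM final; timing: filaments 15 min 37 °C, then compound 30 min; measured by: fluorescein emission 520 nm, excitation 485 nm; benchmarks: per-plate controls and blanks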
L major 1uM: inhibitors of Leishmania major promastigote growth, repeat at 1 uM; shares compounds with Lmaj promast; L. major promastigote growth, resazurin fluorescence, 48 h; inhibition, % at 1 µM; hit rate 13% among 1,100;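 active means inhibition above about 50% in both repeat tests, limit read from the data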
Wee1 stab conf: human Wee1 degradation inhibition, confirmation | AID 1410 | shares compounds with Wee1 stabilizer | activation, % at 5 µM | hit rate 4% among 1,100 | HeLa Luc-Wee1K328M degradation, luminescence; vehicle 0%, proteasome-blocked wells 100%; in the data active means activation above about 8.9%
CHOP confirm: confirmation of CHOP induction inhibitors; shares compounds with CHOP inh; hit rate 45% among 2,100; CHO-CHOP promoter luciferase reporter, tunicamycin-induced, luminescence; inhibition, % at 10 µM;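 active means mean of three repeat readings of reporter signal inhibition above a set limit, cut at about 70% in these data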;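 further: 0% = tunicamycin plus vehicle and 100% = wells lacking tunicamycin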
Numbers without * were called inactive; . = not tested or not shown. Only some compounds are listed: those with a hit (about 12% of all), similar ones and a draw of the others. Unless noted, no stated cut-off is given here; in the data, active means inhibition above about 50%; inactive means the rest.

SMILES	Lmaj promast	CHOP inh	Wee1 stabilizer	PKD1 kinase inh	Arbovirus inh	Rad51 HR inh	Wee1 stab conf	others
COc1ccc(NC(=O)/C(Cl)=C(/Cl)S(=O)Cc2ccccc2Cl)cn1 (stereo unspecified)	101*	110*	7	4	-34	3	.	L major 1uM=100*;CHOP confirm=120*
CCNC(=O)c1cc2c(=O)n3cccc(C)c3nc2n(CCc2ccccc2)c1=N	27	-7	0	4	-29	6	.
O=C1NCCN/C1=C\C(=O)c1cccc(Br)c1	.	-4	-2	.	.	-12	.
Cc1ccc(C)c(NS(=O)(=O)c2ccc(OCC(=O)N3CCCC3)cc2)c1	10	31	1	-6	0	7	.
Cc1cccc(OCCn2c(NC(=O)c3ccco3)nc3ccccc32)c1	97*	104*	-2	6	-17	3	.	L major 1uM=87*;CHOP confirm=-12
CSC1=NS(=O)(=O)c2c(C)nn(C)c2S1	.	-31	2	.	.	3	.
CCc1ccc(-c2nn(Cc3ccccc3)cc2/C=C/C(=O)O)cc1	-9	3	0	-5	-5	10	.
COC(=O)c1ccc(CSc2nc3ccccc3c(=O)n2-c2ccccc2)o1	19	30	-2	-9	-11	2	.
C=C(C)C1Cc2c(C)nn(-c3cccc4ccccc34)c2C1 (stereo unspecified)	61*	101*	-1	0	-37	3	.	L major 1uM=-29;CHOP confirm=31
O=C(NC(=S)Nc1ccc2c(c1)OCCO2)c1cccc2ccccc12	-4	-4	12*	-3	3	.	0
CC(C)c1ccc2[nH]c(O)c(N=NC(=O)c3cccc(S(=O)(=O)Nc4ccccc4Cl)c3)c2c1	1	27	20*	-5	-10	-3	0
CCCCCCCC1(C)NC(=O)N(c2ccccc2)N1 (stereo unspecified)	7	69	14*	0	-34	-1	1
C/C(=N/NC(=O)c1cc(C)[nH]n1)c1ccco1	.	-10	4	.	.	-3	.
O=C(c1ccc(CN2CCc3ccccc3C2)cc1)N1CCc2ccccc2C1	31	15	-3	9	9	.	.
CCOC(=O)C1(Cc2ccccc2)CCN(Cc2nccn2CC)CC1	-2	-2	0	8	4	.	.
CCc1c(C)c(C#N)c2[nH]c3ccccc3n2c1=S	.	37	2	.	.	17	.
COC(=O)/C=C/S(=O)(=O)c1ccc(NC(C)=O)cc1	-8	.	-3	-4	-4	-17	.	CHOP confirm=64
CC(C)Cn1c(N)c(C(=O)CSc2ncnc3sc4c(c23)CCCC4)c(=O)n(C)c1=O	14	40	1	-9	3	5	.
Fc1ccccc1/C=N/Nc1ncnc2ccccc12	-9	-17	12*	-6	16	18	3
CCOc1ccc(Cn2c3ccc(OC)cc3c3nc4ccccc4nc32)cc1	54*	106*	1	-1	-38	-62	.	L major 1uM=-6;CHOP confirm=-5
COc1ccc(NC(=S)NNC(=O)c2nnn(-c3ccccc3)c2C)cc1	-1	-4	-1	-9	-3	7	.
COc1ccc(CNn2c(-c3ccccc3F)nc3ccccc3c2=O)cc1OC	14	2	4	-6	9	9	.
Cc1nc(-c2ccccc2)sc1-c1ccnn1C	-1	-5	18*	8	4	12	5
COc1cc(OC)c(C(=O)OCC(=O)N(Cc2ccccc2)C(C)(C)C)cc1OC	12	6	6	0	-1	3	.
COc1cc(CNc2ccc(CNc3ncn[nH]3)cc2)cc(Cl)c1OCc1ccccc1	8	44	-2	1	-21	-18	.
SMILES	Lmaj promast	CHOP inh	Wee1 stabilizer	PKD1 kinase inh	Arbovirus inh	Rad51 HR inh	Wee1 stab conf	others
O=C(Nc1ccc(Cl)cc1)N1N=CCC1c1ccccc1 (stereo unspecified)	.	5	-1	.	.	12	.
Cc1c(CNCC(C)c2ccccc2)c(C(=O)O)c(C)n1Cc1ccccc1 (stereo unspecified)	0	7	-2	2	10	.	.
CCc1cc2cc(C)cc(C)c2nc1SCC(=O)Nc1cc(C)on1	-3	25	11*	-6	-3	-13	0
O=C(NCc1ccco1)/C(=C\c1ccco1)NC(=O)c1cccs1	1	-13	30*	1	-4	-9	4
CCn1c(SCC(=O)N/N=C(/C)c2ccncc2)nc2ccccc21	.	15	15*	.	.	4	6
Cc1ccc(NC(=S)NNC(=O)Nc2ccccc2)cc1	1	-31	14*	-11	18	9	4
CC(C)N(Cc1ccccc1)C(=S)Nc1ccc(F)cc1	3	17	-1	2	4	3	.
COc1cc(NC(=O)c2ccccc2)cc(OC)c1	-7	1	0	-14	-3	-1	.
CCCCCCCCCCCCCCCCn1cc[n+](C)c1	101*	81*	-5	-3	-25	11	.	L major 1uM=99*;CHOP confirm=115*
CS(=O)(=O)N(CC(=O)NCc1ccco1)c1ccccc1Cl	-3	-18	-1	9	-4	2	.
CC(C)C[C@H](NC(=O)OC(C)(C)C)C(=O)N/N=C/C1=Cc2ccccc2OC1C (stereo partly specified)	98*	103*	3	1	-33	-6	.	L major 1uM=-4;CHOP confirm=91*
CC(=O)c1c(C)[nH]c(C(=O)NCc2ccco2)c1C	4	-10	12*	3	-1	5	4
COC(=O)CS(=O)(=O)c1nnc([C@H](Cc2ccccc2)NC(=O)OC(C)(C)C)o1	101*	111*	1	-7	4	12	.	L major 1uM=0;CHOP confirm=94*
C=CCNC(=S)NNc1nc(Nc2ccccc2)nc(N2CCCCC2)n1	3	74*	11*	7	-13	7	1
CC(C)CNC(=S)N1CCC(C(=O)c2ccc3c(c2)OCCO3)CC1	1	6	-2	3	8	2	.
c1cc2c(cc1C1CCCCC1)c1c3n2CCCNC3CCC1 (stereo unspecified)	100*	.	2	4	-38	1	.	L major 1uM=17;CHOP confirm=-44
CCCCc1c(C)nn(-c2nnc3c4ccccc4n(C)c3n2)c1C	87*	107*	2	2	-28	.	.	L major 1uM=-28;CHOP confirm=38
Cc1ccc(O)c(-c2cc(-c3ccccc3C)[nH]n2)c1	55*	106*	0	-2	-31	.	.	L major 1uM=20;CHOP confirm=8

High-throughput results (PubChem)
